Reference: ChEMBL document CHEMBL1128396, “Synthesis and biological evaluation of a series of new parenteral optically active 3-[[(N-alkylpyridinium-4'-yl)thio]methyl]-2-oxaisocephems” (1995)
Values after ≈ are worked out from the molar mass of the structure shown.

Key:
Assay type in all cases: functional
[1] = system: Staphylococcus epidermidis; assay: Antibacterial activity was determined against Staphylococcus epidermidis ATCC 12228 (Gram-positive)
Outline: (§1)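 2-fold agar dilution on Müller-Hinton agar. Overnight broth cultures were diluted to about 10^6 CFU/mL, and 10^4 CFU/spot was applied to plates with graded drug concentrations. Plates were incubated 18 h at 37 °C.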

Escherichia coli = assay: Antibacterial activity was determined against Escherichia coli NIHJ JC-2 (Gram-negative); outline: as §1
Klebsiella pneumoniae = assay: Antibacterial activity was determined against Klebsiella pneumoniae NCTC 9632 (Gram-negative); outline: as §1
Pseudomonas aeruginosa = assay: Antibacterial activity was determined against Pseudomonas aeruginosa ATCC 10145 (Gram-negative); outline: as §1
Staphylococcus aureus [2] = assay: Antibacterial activity was determined against Methicillin-resistant Staphylococcus aureus (MRSA) 5038 (Gram-positive)
Serratia marcescens = assay: Antibacterial activity was determined against Serratia marcescens ATCC 12648 (Gram-negative); outline: as §1
Enterococcus faecalis [3] = assay: Antibacterial activity was determined against Enterococcus faecalis ATCC 21212 (Gram-positive); outline: as §1
Staphylococcus aureus [4] = assay: Antibacterial activity was determined against Staphylococcus aureus FDA 209P (Gram-positive); outline: as §1
Mus musculus [5] = assay: Antibacterial activity was determined against Escherichia coli 29 at a challenge dose of 1.35*10e6 (cells/mouse) administered subcutaneously; details: sc
Outline: (§2)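 Cultures were grown overnight at 37 °C in tryptic soy broth (S. aureus, MRSA, E. faecalis) or Müller-Hinton broth (E. coli, S. pneumoniae). Graded doses were given subcutaneously 1 h post-infection. ED50 was calculated by probit from day-7 survival, with 95% confidence limits.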

Mus musculus [6] = assay: Antibacterial activity was determined against Streptococcus pneumoniae C 0096 at a challenge dose of 1.60*10e2 (cells/mouse) administered subcutaneously; details: sc; outline: as §2
Enterococcus faecalis [7] = assay: In vitro antibacterial activity against clinical isolates Enterococcus faecalis was determined; outline: as §1
Mus musculus [8] = assay: Antibacterial activity was determined against Enterococcus faecalis C 0063 at a challenge dose of 7.00*10e7 (cells/mouse) administered subcutaneously; details: sc; outline: as §2
Staphylococcus aureus [9] = assay: […] was determined against MRSA 5120
Staphylococcus aureus [10] = assay: In vitro antibacterial activity against clinical isolates methicillin-resistant Staphylococcus aureus was determined
Outline: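 2-fold agar dilution on Müller-Hinton agar. Overnight broth cultures were diluted to about 10^6 CFU/mL, and 10^4 CFU/spot was applied to plates with graded drug concentrations.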

Mus musculus [11] = assay: Antibacterial activity was determined against MRSA 5120 at a challenge dose of 7.6*10e7 (cells/mouse) administered subcutaneously; details: sc; outline: as §2
Streptococcus pneumoniae = assay: In vitro antibacterial activity against clinical isolates Ampicillin-insensitive Streptococcus pneumoniae was determined; outline: as §1
Mus musculus [12] = assay: Antibacterial activity was determined against MRSA 5038 at a challenge dose of 1.00*10e7 (cells/mouse) administered subcutaneously; details: sc; outline: as §2
Mus musculus [13] = assay: Antibacterial activity was determined against Staphylococcus aureus Smith at a challenge dose of 1.32*10e7 (cells/mouse) administered subcutaneously; details: sc; outline: as §2

In the case of CC(C)=CC[n+]1ccc(SCC2=C(C(=O)O)N3C(=O)[C@@H](NC(=O)/C(=N\OC4CCCC4)c4csc(N)n4)[C@H]3CO2)cc1.O=S(=O)([O-])O, the MIC [1] is reported as 0.2 µg/mL, the MIC (Escherichia coli) is reported as 0.78 µg/mL and the MIC (Klebsiella pneumoniae) is reported as 0.78 µg/mL. It also gave an MIC (Pseudomonas aeruginosa) of 12.5 µg/mL, an MIC (Staphylococcus aureus [2]) of 12.5 µg/mL and an MIC (Serratia marcescens) of 1.56 µg/mL. The MIC (Enterococcus faecalis [3]) was 1.56 µg/mL and the MIC (Staphylococcus aureus [4]) was 0.2 µg/mL.

N#CC[n+]1ccc(SCC2=C(C(=O)O)N3C(=O)[C@@H](NC(=O)/C(=N\OC4CCCC4)c4csc(N)n4)[C@H]3CO2)cc1.O=S(=O)([O-])O gave an MIC [1] of 0.2 µg/mL, an MIC (Escherichia coli) of 0.39 µg/mL and an MIC (Klebsiella pneumoniae) of 0.39 µg/mL. For the same molecule, the MIC (Pseudomonas aeruginosa) was 6.25 µg/mL, the MIC (Staphylococcus aureus [2]) was 12.5 µg/mL and the MIC (Serratia marcescens) was 1.56 µg/mL. The MIC (Enterococcus faecalis [3]) was 1.56 µg/mL and the MIC (Staphylococcus aureus [4]) was 0.2 µg/mL.

For Nc1nc(/C(=N/OC2CCCC2)C(=O)N[C@@H]2C(=O)N3C(C(=O)O)=C(CSc4cc[n+](CC(=O)N5CCOCC5)cc4)OC[C@H]23)cs1.O=S(=O)([O-])O, the MIC [1] was 0.2 µg/mL, the MIC (Escherichia coli) was 0.78 µg/mL and the MIC (Klebsiella pneumoniae) was 0.78 µg/mL. For the same molecule, the MIC (Pseudomonas aeruginosa) was 6.25 µg/mL, the MIC (Staphylococcus aureus [2]) was 12.5 µg/mL and the MIC (Serratia marcescens) was 1.56 µg/mL. It also gave an MIC (Enterococcus faecalis [3]) of 1.56 µg/mL and an MIC (Staphylococcus aureus [4]) of 0.2 µg/mL.

Work on CO[C@@]1(NC(=O)CSC(F)F)C(=O)N2C(C(=O)O)=C(CSc3nnnn3CCO)CO[C@@H]21 [FLOMOXEF] yielded an MIC [1] of 0.39 µg/mL (≈ 0.786 µM), an MIC (Escherichia coli) of 0.1 µg/mL (≈ 0.201 µM) and an ED50 (Mus musculus [5]) of 0.43 mg/kg. The MIC (Klebsiella pneumoniae) was 0.1 µg/mL (≈ 0.201 µM), the ED50 (Mus musculus [6]) was 18.6 mg/kg and the MIC50 (Enterococcus faecalis [7]) was > 100 µg/mL. The MIC80 (Enterococcus faecalis [7]) was > 100 µg/mL, the MIC90 (Enterococcus faecalis [7]) was > 100 µg/mL and the MIC (Pseudomonas aeruginosa) was > 100 µg/mL. The MIC (Staphylococcus aureus [2]) was 50 µg/mL (≈ 101 µM), the ED50 (Mus musculus [8]) was > 200 mg/kg and the MIC (Staphylococcus aureus [9]) was 25 µg/mL (≈ 50.4 µM). The MIC (Serratia marcescens) was 0.78 µg/mL (≈ 1.57 µM), the MIC (Enterococcus faecalis [3]) was 100 µg/mL (≈ 201 µM) and the MIC (Staphylococcus aureus [4]) was 0.39 µg/mL (≈ 0.786 µM). It also gave an MIC50 (Staphylococcus aureus [10]) of 25 µg/mL (≈ 50.4 µM), an MIC80 (Staphylococcus aureus [10]) of 100 µg/mL (≈ 201 µM) and an MIC90 (Staphylococcus aureus [10]) of 100 µg/mL (≈ 201 µM). It also gave an ED50 (Mus musculus [11]) of 8.52 mg/kg, an MIC50 (Streptococcus pneumoniae) of 3.13 µg/mL (≈ 6.3 µM) and an MIC80 (Streptococcus pneumoniae) of 6.25 µg/mL (≈ 12.6 µM). For the same molecule, the MIC90 (Streptococcus pneumoniae) was 6.25 µg/mL (≈ 12.6 µM).

In the case of C#CC[n+]1ccc(SCC2=C(C(=O)O)N3C(=O)[C@@H](NC(=O)/C(=N\OC4CCCC4)c4csc(N)n4)[C@H]3CO2)cc1.O=S(=O)([O-])O, the MIC [1] is reported as 0.1 µg/mL, the MIC (Escherichia coli) is reported as 0.39 µg/mL and the MIC (Klebsiella pneumoniae) is reported as 0.39 µg/mL. For the same molecule, the MIC (Pseudomonas aeruginosa) was 6.25 µg/mL, the MIC (Staphylococcus aureus [2]) was 6.25 µg/mL and the MIC (Serratia marcescens) was 1.56 µg/mL. The MIC (Enterococcus faecalis [3]) was 1.56 µg/mL and the MIC (Staphylococcus aureus [4]) was 0.2 µg/mL.

CNC(=O)C[n+]1ccc(SCC2=C(C(=O)O)N3C(=O)[C@@H](NC(=O)/C(=N\OC4CCCC4)c4csc(N)n4)[C@H]3CO2)cc1.O=S(=O)([O-])O was tested, and the MIC [1] was 0.2 µg/mL, the MIC (Escherichia coli) was 0.78 µg/mL and the MIC (Klebsiella pneumoniae) was 0.39 µg/mL. The ED50 (Mus musculus [12]) was 2.27 mg/kg, the MIC (Pseudomonas aeruginosa) was 12.5 µg/mL and the MIC (Staphylococcus aureus [2]) was 6.25 µg/mL. The ED50 (Mus musculus [13]) was 0.18 mg/kg, the MIC (Serratia marcescens) was 1.56 µg/mL and the MIC (Enterococcus faecalis [3]) was 1.56 µg/mL. The MIC (Staphylococcus aureus [4]) was 0.2 µg/mL.

With CC(=O)C[n+]1ccc(SCC2=C(C(=O)O)N3C(=O)[C@@H](NC(=O)/C(=N\OC4CCCC4)c4csc(N)n4)[C@H]3CO2)cc1.O=S(=O)([O-])O the MIC [1] was 0.2 µg/mL, the MIC (Escherichia coli) was 0.39 µg/mL and the MIC (Klebsiella pneumoniae) was 0.39 µg/mL. The ED50 (Mus musculus [12]) was 2.76 mg/kg, the MIC (Pseudomonas aeruginosa) was 6.25 µg/mL and the MIC (Staphylococcus aureus [2]) was 6.25 µg/mL. For the same molecule, the ED50 (Mus musculus [13]) was 0.18 mg/kg, the MIC (Serratia marcescens) was 0.78 µg/mL and the MIC (Enterococcus faecalis [3]) was 0.78 µg/mL. It also gave an MIC (Staphylococcus aureus [4]) of 0.2 µg/mL.

Work on CC1(C)S[C@@H]2[C@H](NC(=O)[C@H](N)c3ccccc3)C(=O)N2[C@H]1C(=O)O [AMPICILLIN] yielded an ED50 (Mus musculus [6]) of 8.23 mg/kg, an MIC50 (Streptococcus pneumoniae) of 3.13 µg/mL (≈ 8.96 µM) and an MIC80 (Streptococcus pneumoniae) of 3.13 µg/mL (≈ 8.96 µM). It also gave an MIC90 (Streptococcus pneumoniae) of 3.13 µg/mL (≈ 8.96 µM).

CC(C)(C)C(=O)C[n+]1ccc(SCC2=C(C(=O)O)N3C(=O)[C@@H](NC(=O)/C(=N\OC4CCCC4)c4csc(N)n4)[C@H]3CO2)cc1.O=S(=O)([O-])O was tested, and the MIC [1] was 0.39 µg/mL, the MIC (Escherichia coli) was 1.56 µg/mL and the MIC (Klebsiella pneumoniae) was 1.56 µg/mL. It also gave an MIC (Pseudomonas aeruginosa) of 25 µg/mL, an MIC (Staphylococcus aureus [2]) of 6.25 µg/mL and an MIC (Serratia marcescens) of 3.13 µg/mL. The MIC (Enterococcus faecalis [3]) was 1.56 µg/mL and the MIC (Staphylococcus aureus [4]) was 0.2 µg/mL.
